The text below walks through data of paper PMC3276733 (Journal of Medicinal Chemistry, 2012).

In general, EC50 refers to the concentration needed to bring the measured effect to its halfway point.

Molecules are shown by their SMILES. Where two headings read alike, the source gives them in different places.

The subject of test [1] is tadpoles. As to conditions: cited from earlier work.
Test [2] deals with α1(Q241L)β2γ2L GABAA receptors (Rattus norvegicus, UniProt P62813, Q268L). In words: Potentiation of GABA currents in oocytes expressing the steroid-insensitive α1. The test is classed as cell-based. The following applies: GABA 2 TM, −70 mV, 4 WT and 4 mutant oocytes.
Test [3] addresses rat α1β2γ2L GABAA receptors expressed in Xenopus laevis oocytes (Rattus norvegicus, UniProt P62813). It is filed as cell-based. The following applies: 2 μM GABA, compound up to 10 μM. The method in brief:
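Rat α1, β2, γ2L cRNA (equal parts, 20-40 ng total) injected into defolliculated stage V-VI oocytes, which were held at 18 °C in supplemented ND96 (pH 7.4) and recorded 2-5 days later. Two-electrode voltage clamp at −70 mV. Response was the current ratio with/without compound, against 2 μM GABA. Direct gating: 10 μM compound without GABA, as a ratio to the 2 μM GABA current. ≥4 oocytes; SEM.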

Test [4] has as its system tadpoles. In words: Tadpole loss of righting reflex. The following applies: loss of swimming reflex; None = all tadpoles had a swimming response at 10 μM. It is filed as in vivo.
Setting [5] is: read-out: tadpole LRR EC50, loss of righting reflex, literature values ref 14.

Consider `C[C@@]12CC[C@H](O)C[C@H]1CC[C@@H]1[C@@H]2CC[C@]2(C)[C@H]1CC[C@]21CO1` (single isomer, unassigned) [ent-3], for which the EC50 with tadpoles [1] (setting [5]) was 1080 ± 10 nM.

Regarding `C[C@]12CC[C@@H](O)C[C@@H]1CC[C@@H]1[C@@H]2CC[C@@]2(C)[C@H]1CC[C@@]21CO1` [compound 3], the EC50 with tadpoles [1] (setting [5]) was 1350 ± 10 nM.

Regarding `C[C@]12CC[C@@H](O)C[C@@H]1CC[C@@H]1[C@@H]2[C@@H](OCc2ccccc2)C[C@@]2(C)[C@H]1CC[C@@]21CO1` [compound 5, (3α,5α,11β,17β)-Spiro[11-benzyloxyandrostane-17,2′-oxiran]-3-ol], the “effect of the α1 Q241L mutation on potentiation of GABA currents” value (shortened to “effect of the α1 Q241L mutation”) in test [2] (compound 0.5 TM) is reported as “abolishes, completely or nearly completely”.

With `C[C@@]12CC[C@H](O)C[C@H]1C[C@@H](OCc1ccccc1)[C@@H]1[C@@H]2CC[C@]2(C)[C@H]1CC[C@]21CO1` (single isomer, unassigned) [compound ent-7, (3β,5β,7α,8α,9β,10α,13α,14β,17α)-Spiro[7-Benzyoxyandrostane-17,2′-oxiran]-3-ol], the “effect of the α1 Q241L mutation” value in test [2] (compound 0.5 TM) is listed as “abolishes, completely or nearly completely”.

`C[C@]12CC[C@@H](O)C[C@@H]1C[C@H](OCc1ccccc1)[C@@H]1[C@@H]2CC[C@]2(C)C(=O)CC[C@@H]12` [compound 6, (3α,5α,7β)-7-Benzyloxy-3-hydroxyandrostan-17-one]: the “effect on GABA-mediated currents” value in test [3] was “weakly inhibit”. The “Tadpole LSR EC50” value in the test on tadpoles [4] was “None^e”.

For `C[C@@]12CC[C@H](O)C[C@H]1CC[C@@H]1[C@@H]2CC[C@@]2(C)C(=O)CC[C@@H]12` (single isomer, unassigned) [compound ent-2, ent-androsterone], the EC50 in the test with tadpoles [1] (setting [5]) was 1420 ± 180 nM.

For the compound `C[C@]12CC[C@@H](O)C[C@@H]1CC[C@@H]1[C@@H]2[C@@H](OCc2ccccc2)C[C@]2(C)C(=O)CC[C@@H]12` [compound 4, (3α,5α,11β)-11-Benzyloxy-3-hydroxyandrostan-17-one], the “effect of the α1 Q241L mutation” value in test [2] (compound 1 TM) is “abolishes, completely or nearly completely”.

With `C[C@]12CC[C@@H](O)C[C@@H]1C[C@H](OCc1ccccc1)[C@@H]1[C@@H]2CC[C@@]2(C)[C@H]1CC[C@@]21CO1` [compound 7, (3α,5α,7β,17β)-Spiro-[7-Benzyloxyandrostane-17,2′-oxiran]-3-ol], in test [3], the “effect on GABA-mediated currents” value is “weakly inhibit”.

As for `CC(=O)[C@H]1CC[C@H]2[C@@H]3CC[C@H]4C[C@H](O)CC[C@]4(C)[C@H]3CC[C@]12C` [compound 1, allopregnanolone], the EC50 in the test with tadpoles [1] (read-out: Tadpole LSR EC50, loss of swimming reflex, literature values ref 27) was 5500 ± 500 nM; with tadpoles [1] (read-out: tadpole LRR EC50, loss of righting reflex, literature values ref 27) it was 420 ± 40 nM. For the same compound, the “effect of the α1 Q241L mutation” value in test [2] (compound 0.5 TM) is “eliminates the potentiation”.

In the case of `C[C@@]12CC[C@H](O)C[C@H]1C[C@@H](OCc1ccccc1)[C@@H]1[C@@H]2CC[C@@]2(C)C(=O)CC[C@@H]12` (single isomer, unassigned) [compound ent-6, (3β,5β,7α,8α,9β,10α,13α,14β)-7-Benzyloxy-3-hydroxyandrostan-17-one], the “effect of the α1 Q241L mutation” value in test [2] (compound 1 TM) is recorded as “abolishes, completely or nearly completely”.

Regarding `C[C@@]12CC[C@H](O)C[C@H]1CC[C@@H]1[C@@H]2[C@H](OCc2ccccc2)C[C@@]2(C)C(=O)CC[C@@H]12` (single isomer, unassigned) [compound ent-4, (3β,5β,8α,9β,10α,11α,13α,14β)-11-Benzyloxy-3-hydroxyandrostan-17-one], the “effect on GABA-mediated currents” value in test [3] is listed as “weakly inhibit”.

In the case of `C[C@]12CC[C@@H](O)C[C@@H]1CC[C@@H]1[C@@H]2CC[C@]2(C)C(=O)CC[C@@H]12` [compound 2, androsterone], the 50% effective concentration (EC50) in the test with tadpoles [1] (setting [5]) is 3380 ± 900 nM.
